Measurements: publication PMC3972761 (Chemistry & biology, 2008)
Marks after values point to notes of the source that are not given here.

Key:
purified hMGL = target: T1, purified hMGL (Homo sapiens, UniProt Q99685); test: Inhibition of purified hMGL at fixed inhibitor:hMGL molar ratios; type: biochemical; settings: for hMGL Inhibition (%) 10 min: 50 μM AHMMCE, 1 hr preincubation
T1 sequence (Q99685 1-303): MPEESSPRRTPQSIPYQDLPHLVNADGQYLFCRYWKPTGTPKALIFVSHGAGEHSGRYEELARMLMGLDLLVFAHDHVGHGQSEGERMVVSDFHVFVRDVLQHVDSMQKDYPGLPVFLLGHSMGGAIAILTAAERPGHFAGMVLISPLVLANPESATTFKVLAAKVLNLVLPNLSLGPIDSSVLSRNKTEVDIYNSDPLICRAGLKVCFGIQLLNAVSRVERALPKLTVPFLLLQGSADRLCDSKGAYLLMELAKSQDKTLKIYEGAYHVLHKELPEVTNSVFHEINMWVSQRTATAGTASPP

[1] = target: T2, hMGL (recombinant hexa-histidine-tagged human MGL) (Homo sapiens, UniProt Q99685); test: Fluorescence-based AHMMCE hydrolysis assay, E. coli lysate containing hMGL; type: biochemical; settings: for hMGL inhibition potency (in words): E. coli lysate containing hMGL, 3-hr incubation, AHMMCE
T2 sequence (Q99685 1-303): T1 sequence (Q99685 1-303)
How it was run: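 Test compound was preincubated 15 min at room temperature with E. coli lysate containing hMGL (175 ng total protein) in 50 mM Tris-HCl pH 7.4 with 8% DMSO. AHMMCE was then added (20 μM final) and fluorescence (360/460 nm) read every 15 min for 3 hr. HMC formed at 2 h was quantified against an HMC standard curve, and IC50 was fitted by nonlinear regression.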

hMGL cysteine residues = target: T3, hMGL cysteine residues (Homo sapiens, UniProt Q99685); test: MALDI-TOF MS of tryptic digest of NAM-treated hMGL; settings: for Relative Alkylation of Cys39: percent alkylation of Cys39 relative to Cys208
T3 sequence (Q99685 1-303): T1 sequence (Q99685 1-303)
How it was run: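 Purified His-tagged hMGL (3 μM) was incubated 1 hr at room temperature in 10 mM Tris-HCl pH 8.0 with test compound at set molar ratios. It was desalted into 50 mM ammonium bicarbonate with 0.02% CYMAL, pH 8.0, then trypsin-digested overnight, either directly or after DTT (17 mM, 30 min) and iodoacetamide (55 mM, 1 hr, dark). Digests were analysed by MALDI-TOF MS with CHCA matrix.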

recombinant MGL = settings: read-out: IC50, recombinant MGL; time-dependent; ref Alexander and Cravatt, 2006; cited from earlier work
[2] = inhibitor:hMGL molar ratio 3.3:1
[3] = inhibitor:hMGL molar ratio 8.3:1

## CN(C)C(=O)n1nnc(Cc2ccc(-c3ccccc3)cc2)n1 [AM6701, 5-((biphenyl-4-yl)methyl)-N,N-dimethyl-2H-tetrazole-2-carboxamide]
Purified hMGL; inhibitor:hMGL molar ratio 1:1
  hMGL Inhibition (%) 10 min: 72%
Purified hMGL; [2]
  hMGL Inhibition (%) 10 min: 85%
Purified hMGL; [3]
  hMGL Inhibition (%) 10 min: 91%

## CN(C)C(=O)n1nnnc1Cc1ccc(-c2ccccc2)cc1 [AM6702, 5-((biphenyl-4-yl)methyl)-N,N-dimethyl-1H-tetrazole-1-carboxamide]
[1]
  hMGL inhibition potency (in words): nM range

## CCCCC/C=C\C/C=C\C/C=C\C/C=C\CCCCN1C(=O)C=CC1=O [NAM, N-arachidonylmaleimide]
[1]
  hMGL inhibition potency (in words): markedly less potent
[1]; large molar NAM excesses (Figure 1C)
  extent of hMGL inhibition at large molar excesses: completely
hMGL cysteine residues; NAM:hMGL ratio 8.3:1
  Relative Alkylation of Cys208: 0%
  Relative Alkylation of Cys39: 0%
hMGL cysteine residues; NAM:hMGL ratio 33:1
  Relative Alkylation of Cys39: 100% ^(a)
hMGL cysteine residues; NAM:hMGL ratio 33:1, relative to Cys39/Cys208 pair
  Relative Alkylation of Cys208: 0% ^(a)
Purified hMGL; inhibitor:hMGL molar ratio 1:1
  hMGL Inhibition (%) 10 min: 51%
Purified hMGL; [2]
  hMGL Inhibition (%) 10 min: 80%
Purified hMGL; [3]
  hMGL Inhibition (%) 10 min: 82%
Purified hMGL; inhibitor:hMGL molar ratio 33:1
  hMGL Inhibition (%) 10 min: 84%
Purified hMGL; molar ratio not stated at the place
  hMGL inhibition achieved with partial alkylation of Cys215 and/or Cys249: ~ 80%

## LY2183240
Recombinant MGL
  IC50: ~5.3 nM
